Experimental data reported in ChEMBL document CHEMBL1127834, “Naphthalenic lignan lactones as selective, nonredox 5-lipoxygenase inhibitors. Synthesis and biological activity of (methoxyalkyl)thiazole and methoxytetrahydropyran hybrids” (J Med Chem, 1994).

Columns and labels:
Homo sapiens [1] = species: Homo sapiens; assay: In vitro inhibition of LTB4 formation in human peripheral blood polymorphonuclear leukocytes (HPMN); assay type: functional
Homo sapiens [2] = species: Homo sapiens; assay: In vitro inhibition of LTB4 formation in human whole blood(HWB); assay type: functional
[3] = target: T1, Polyunsaturated fatty acid 5-lipoxygenase (Homo sapiens, UniProt P09917); assay: In vitro potency against human 5-Lipoxygenase
T1 sequence (P09917 whole entry): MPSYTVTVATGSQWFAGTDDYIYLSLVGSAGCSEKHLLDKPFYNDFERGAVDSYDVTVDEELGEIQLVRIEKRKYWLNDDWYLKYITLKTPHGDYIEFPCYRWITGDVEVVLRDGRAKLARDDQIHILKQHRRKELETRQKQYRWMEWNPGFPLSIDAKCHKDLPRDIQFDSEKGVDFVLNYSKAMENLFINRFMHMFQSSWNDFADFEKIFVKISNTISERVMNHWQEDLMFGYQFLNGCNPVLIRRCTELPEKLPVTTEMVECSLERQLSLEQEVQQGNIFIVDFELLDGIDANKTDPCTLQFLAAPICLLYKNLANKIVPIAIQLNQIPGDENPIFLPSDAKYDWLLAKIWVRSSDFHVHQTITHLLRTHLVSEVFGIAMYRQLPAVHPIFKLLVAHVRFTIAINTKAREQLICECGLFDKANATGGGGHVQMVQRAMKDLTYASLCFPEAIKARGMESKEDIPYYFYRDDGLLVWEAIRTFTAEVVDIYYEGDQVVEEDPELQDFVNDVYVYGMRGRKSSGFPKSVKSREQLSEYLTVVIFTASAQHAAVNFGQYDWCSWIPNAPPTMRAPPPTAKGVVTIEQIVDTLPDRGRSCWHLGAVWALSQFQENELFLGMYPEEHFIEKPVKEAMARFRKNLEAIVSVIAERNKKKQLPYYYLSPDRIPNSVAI
Outline: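 Soluble cell-free fraction of Sf9 cells expressing recombinant human 5-LO (10 μg protein/mL). Conjugated diene formation followed at A234. Inhibitors added from 500-fold DMSO stocks.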

[4] = Cmax value of compound was determined after 1 hr; assay type: ADME, organism-based; settings: in vivo
Outline: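 Male Sprague-Dawley rats (2), starved overnight, dosed orally at 50 mg/kg as a solution in 0.5% methocel. Jugular vein blood sampled at 0, 0.5, 1, 2, 4, 6 and 8 h. Plasma proteins precipitated with an equal volume of acetonitrile. Supernatant analysed by reversed-phase HPLC for the lactone.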

Rattus norvegicus [5] = species: Rattus norvegicus; assay: Dose-dependent inhibition of LTB4 by the compound after 3h of oral pretreatment in rat pleural; assay type: functional
Monkey = assay: Inhibition of antigen-induced bronchoconstriction in allergic squirrel monkeys at 0.3 mg/kg; assay type: functional; settings: in Saimiri
Outline: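 Allergic squirrel monkeys dosed orally at 0.3 mg/kg 4 h before aerosol challenge with Ascaris antigen. Read-outs were the increase in airway resistance (RL) and the decrease in dynamic compliance (Cdyn).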

Rattus norvegicus [6] = species: Rattus norvegicus; assay: Dose-dependent inhibition of LTB4 by the compound after 2 hr of oral pretreatment in rat pleural; assay type: functional

IC50 (Homo sapiens [1]) | IC50 (Homo sapiens [2]) | IC50 [3] | Cmax [4] | Structure (SMILES) | ED50 (Rattus norvegicus [5]) | inhibition in vivo at 0.3 mg/kg (Monkey) | ED50 (Rattus norvegicus [6])
4.8 nM | 1400 nM | 160 nM |  | CCC(OC)(c1cccc(COc2ccc3c(-c4ccccc4)c4c(cc3c2)C(=O)OC4)c1)c1nccs1 (configuration not stated) |  |  | 
1.5 nM | 50 nM |  | 4 µM | COC1(c2cccc(COc3ccc4c(-c5ccccc5)c5c(cc4c3)C(=O)OC5)c2)CCOCC1 |  |  | 
4.4 nM | 700 nM |  |  | CCC(OC)(c1cccc(OCc2ccc3ccccc3c2)c1)c1nccs1 (configuration not stated) [ZM-211965] |  |  | 
 | 2000 nM |  |  | CC(c1cc2ccccc2s1)N(O)C(N)=O (configuration not stated) [ZILEUTON] |  |  | 
 |  |  |  | COC1(c2cccc(COc3ccc4c(-c5ccccc5)c(CO)c(C(=O)[O-])cc4c3)c2)CCOCC1.[Na+] | 0.6 mg/kg | 95% | 
2.2 nM | 700 nM | 50 nM |  | CCC(OC)(c1cccc(OCc2ccc3c(-c4ccccc4)c4c(cc3c2)C(=O)OC4)c1)c1nccs1 (configuration not stated) |  |  | 
 |  | 5000 nM |  | CC(C)(C)Sc1c(CC(C)(C)C(=O)O)n(Cc2ccc(Cl)cc2)c2ccc(OCc3ccc4ccccc4n3)cc12 [QUIFLAPON] |  |  | 0.5 mg/kg
55 nM | 1500 nM | 1000 nM |  | COC1(c2cccc(COc3ccc4ccccc4c3)c2)CCOCC1 |  |  | 
1.2 nM | 60 nM | 10 nM |  | COC1(c2cccc(OCc3ccc4ccccc4c3)c2)CCOCC1 |  |  | 
0.9 nM | 50 nM | 20 nM |  | COC1(c2cccc(OCc3ccc4c(-c5ccccc5)c5c(cc4c3)C(=O)OC5)c2)CCOCC1 |  |  | 
11 nM | > 3000 nM |  |  | CCC(OC)(c1cccc(COc2ccc3ccccc3c2)c1)c1nccs1 (configuration not stated) |  |  | 
